# Screening data deposited in PubChem BioAssay by Broad Institute.
# S100A4 inh HTS – inhibitors of human S100A4 binding to myosin IIA peptide; S100A4/TAMRA-MyoIIA peptide fluorescence polarization; inhibition, % at 10.7 µM; hit rate 0.14% among 360,000; AID 652163;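 active = mean inhibition of at least 70% across replicates, with every replicate also reaching that level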
# Target sequence (P26447 whole entry, looked up): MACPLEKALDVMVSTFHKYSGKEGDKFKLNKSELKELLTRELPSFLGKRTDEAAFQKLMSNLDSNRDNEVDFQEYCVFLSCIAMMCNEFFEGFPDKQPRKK
#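 System – human S100A4 monomer protein, biochemical binding assay · Buffer or medium – Calcium-containing HEPES buffer, pH 7.2 · Timing – 5 min between mix addition and reading · Also added – TAMRA-labelled myosin IIA heavy-chain peptide probe, 5 nM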
# FGF22 binding – binders of recombinant human FGF22 by thermal shift; Q9HCT0; activity (Tm shift, normalised), % at 9.99 µM; hit rate 1.5% among 340,000; SYPRO orange fluorescence; percent of sucrose octasulfate shift, DMSO zero;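 active = mean Tm shift, scaled 0 neutral to 100 positive control, at about 1.3% or above, every replicate too, limit read from the data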
# Target sequence (Q9HCT0 whole entry, looked up): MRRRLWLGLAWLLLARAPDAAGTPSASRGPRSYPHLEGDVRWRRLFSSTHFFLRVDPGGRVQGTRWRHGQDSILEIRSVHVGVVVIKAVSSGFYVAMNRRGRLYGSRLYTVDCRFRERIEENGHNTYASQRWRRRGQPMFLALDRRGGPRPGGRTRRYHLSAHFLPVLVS
# miR-122 sensor – miR-122 inhibition in Huh7 cells; Huh7 miR-122 Renilla luciferase sensor, 48 h; neutral wells = 0, positive control = 100; activation (reporter increase), % at 12.5 µM; hit rate 0.3% among 340,000; AID 602342;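 active = mean replicate activation score at least 90 and every replicate individually at or above 90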;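 also: higher luciferase means less miR-122 activity so hits act as miR-122 inhibitors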
# SIRT5 inh – inhibitors of human sirtuin-5 desuccinylase; inhibition, % at 15 µM; hit rate 1.1% among 330,000; Purified SirT5, succinyl-peptide AMC, trypsin-coupled fluorescence; in the data active = inhibition above about 15%
# Target sequence (Q9NXA8 whole entry, looked up): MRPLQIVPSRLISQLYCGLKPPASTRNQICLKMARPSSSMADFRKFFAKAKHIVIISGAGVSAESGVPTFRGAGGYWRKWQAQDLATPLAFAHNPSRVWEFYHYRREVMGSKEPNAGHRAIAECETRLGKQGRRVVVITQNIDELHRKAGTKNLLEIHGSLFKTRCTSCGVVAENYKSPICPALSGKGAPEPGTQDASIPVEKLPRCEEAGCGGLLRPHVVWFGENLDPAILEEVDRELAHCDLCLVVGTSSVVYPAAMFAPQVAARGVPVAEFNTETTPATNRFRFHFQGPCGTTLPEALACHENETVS
# E-selectin induc – induces E-selectin expression in human endothelial cells; P16581; hit rate 0.37% among 260,000; HUVEC E-selectin immunofluorescence imaging; normalized: neutral wells 0, TNF-alpha wells 100; activation, % at 7.58 µM; AID 686992;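 active = mean E-selectin-positive cell signal at least 10% of the positive control, reached in at least 60% of replicates, without over 20% cell loss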
#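 Read-out: % PE-positive cells | Test system: HUVEC | Doses: One compound dose added by pin transfer | Buffer or medium: EGM-2 over gelatin coat | Signal: Immunofluorescence imaging | Benchmarks: TNF-alpha, DMSO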
# An asterisk follows results filed as active; · = not tested or not shown; [ ] = another dose, or the depositor's remark. Sampled rows, rich in hits. Any-hit rate of the full collection: about 2.5%.
SMILES,S100A4 inh HTS,FGF22 binding,miR-122 sensor,SIRT5 inh,E-selectin induc
O=C(Nc1ccc(C(F)(F)F)cc1)c1csc(-c2ccncc2)n1,-17,43*,·,-1,·
Cc1ccc(NC(=O)CCCOc2ccccc2)cc1S(=O)(=O)N1CCOCC1,-9,0,-3,-1,2
CN(C)c1cccc(C(=O)NNC(=S)NC2CC3CCC2C3)c1 (stereo not given),-4,42,5,-2,·
CC1(C)CC(=O)/C(=C(\O)CCCN2C(=O)c3ccccc3C2=O)C(=NCC(=O)O)C1,6,43,-6,-5,·
O=C(Nc1cc(F)ccc1F)N1CC(=O)N2[C@H](CO)[C@@H](c3ccc(C#CC4CCCCC4)cc3)[C@H]2C1,-2,0,·,10,-1
COc1ccccc1/C=C/C1=NC(=C\C=C/c2ccccc2)/C(=O)O1,3,1,·,21*,·
O=C1C2C3C=CC(CC3)C2S(=O)(=O)C2C3C=CC(CC3)C12 (stereo not given),-1,44*,1,·,1
O=S(=O)(N[C@@H]1CC[C@@H](CCn2cc(C3(O)CCCC3)nn2)O[C@@H]1CO)c1ccccc1,-8,0,·,-2,0
COc1ccc(C(=O)Nc2nc3ccccc3[nH]2)cc1,2,0,-6,-3,-7
C[C@@H]1CN([C@@H](C)CO)C(=O)Cc2cc(NC(=O)Nc3ccccc3)ccc2O[C@H]1CN(C)Cc1ccc(C(=O)O)cc1,11,0,-5[16.7 µM],-1,0
O=C(NCC1CCCO1)C1CCN(C2CCN(Cc3ccco3)CC2)CC1 (stereo not given),0,44*,-1,0,·
CN(C)CC#Cc1ccc([C@H]2[C@H](CO)N3CCCCN(C(=O)C4CCCC4)C[C@@H]23)cc1,-16,0,-28[16.7 µM],1,·
CC(C)(C)c1cc(OC(=O)C2CCCC2)ccc1O,2,0,-4,-3,0
C[C@@H]1CCCCO[C@@H](CN(C)CC2CCCCC2)[C@H](C)CN([C@@H](C)CO)C(=O)c2cc(NC(=O)CCCCCC(=O)Nc3ccccc3N)ccc2O1,-29,0,-12[16.7 µM],8,0
COc1ccccc1N/N=C/c1ccc2c(c1)OCO2,-5,44*,2,-2,·
COC(=O)c1ccc(Cl)cc1NC(=O)/C=C/c1ccc(C)o1,-1,44*,·,2,·
C[C@H](CO)N1C[C@H](C)[C@@H](CN(C)Cc2ccc(Cl)c(Cl)c2)Oc2ccc(NC(=O)Cc3cn(C)c4ccccc34)cc2C1=O,-2,0,-1[16.7 µM],-1,17
CCNC(=O)[C@H]1[C@H](CO)[C@H]2Cn3c(ccc(-c4cccnc4)c3=O)[C@H]2N1Cc1ccc2c(c1)OCO2,1,0,-3[16.7 µM],12,0
COc1cc(C(=S)N2CCOCC2)ccc1OC(=O)/C=C/c1ccco1,-3,43*,·,·,·
Cc1ccc(S(=O)(=O)Nc2ccc3c(c2)CC(=O)N([C@@H](C)CO)C[C@H](C)[C@H](CN(C)Cc2ccc(Oc4ccccc4)cc2)O3)cc1,-3,-1,1[16.7 µM],1,0
NS(=O)(=O)c1ccc(NC(=O)CSc2ccccc2)cc1,0,0,3,-1,0
O=C(Cn1nc(-c2ccccc2)ccc1=O)Nc1ccc(-n2cnnn2)cc1,4,0,3,-2,0
CO[C@@H]1CN(C)C(=O)c2ccc(NC(=O)c3ccc(-c4ccccc4)cc3)cc2OC[C@@H](C)NC[C@H]1C,0,0,·,6,0
CCOc1cc(/C=N/NC(=O)COc2nc(C)cc(COC)c2C#N)ccc1O,-3,0,-4,0,·
O=C(CSc1nc(O)cc(=O)n1-c1ccccc1)Nc1ccc2c3c(cccc13)CC2,-76,43*,-3,4,0
SMILES,S100A4 inh HTS,FGF22 binding,miR-122 sensor,SIRT5 inh,E-selectin induc
O=C(C[C@@H]1CC[C@H]2[C@@H](COC[C@@H](O)CN2Cc2nccs2)O1)NCc1ccccc1,4,0,1[16.7 µM],-2,0
COc1ccc(NC(=O)c2ccc(-c3ccccc3C(F)(F)F)o2)cc1,-1,44*,3,-4,0
COC(=O)c1ccc(COC(=O)c2ccc(CO)cc2)o1,-3,44*,0,0,·
CC(C)NC(=O)Nc1ccc2c(c1)C(=O)N([C@H](C)CO)C[C@@H](C)[C@H](CN(C)C)O2,7,0,-2[16.7 µM],-7,-2
O=C(CN1CCN(S(=O)(=O)c2ccccc2[N+](=O)[O-])CC1)NC(=O)NCc1ccco1,5,43*,3,-2,·
C[C@@H]1CCCCO[C@H](CN(C)C(=O)Cc2ccccc2)[C@@H](C)CN([C@H](C)CO)C(=O)c2cc(NS(=O)(=O)c3cn(C)cn3)ccc2O1,1,0,2[16.7 µM],24*,0
CCCNC(=O)Cn1c(=O)/c(=C/c2ccc(-c3cccc([N+](=O)[O-])c3)o2)s/c1=C\C(=O)C(C)(C)C,1,44*,0,·,2
CCN(CC)S(=O)(=O)c1cccc(-c2nnc(SCC(=O)NC)n2N)c1,0,44*,·,-4,·
Cc1ccc(CNC(=O)CCCC(=O)Nc2cc(C)on2)cc1,-2,43*,2,5,·
O=C(C[C@H]1CC[C@H](NC(=O)c2ccccc2)[C@@H](CO)O1)NCc1ccncn1,0,0,·,4,0
CO[C@H](CN(C)S(=O)(=O)c1ccc(Cl)cc1)[C@H](C)CN(C(=O)Nc1ccccc1F)[C@@H](C)CO,17,0,·,0,0
C[C@@H]1CN([C@@H](C)CO)C(=O)c2cc(NC(=O)C3CCCCC3)ccc2O[C@@H]1CN(C)Cc1ccc(-c2ccccc2)cc1,4,0,3[16.7 µM],3,0
CCC(=O)N1C[C@H](C)[C@@H](OC)CN(C)C(=O)c2ccc(NC(=O)c3ccccc3)cc2OC[C@@H]1C,-1,0,·,-1,0
COc1ccc2c3c(n(C)c2c1)[C@@H](CO)N(C(=O)NC(C)C)CC31CCN(CC2CC2)CC1,6,0,·,0,0
C[C@H](NC(=O)[C@@H]1[C@@H](CO)[C@@H]2Cn3c(ccc(-c4cccnc4)c3=O)[C@@H]2N1C)c1ccccc1,2,0,-4[16.7 µM],0,0
CCOC(=O)c1ccc(NC(=S)NCCc2ccccc2)cc1,·,·,-3,·,·
C[C@H](CO)N1C[C@H](C)[C@H](CN(C)C(=O)C2CC2)Oc2cc(/C=C/c3ccccc3)ccc2S1(=O)=O,-10,-1,7[16.7 µM],11,0
O=C(Cc1cccc2ccccc12)Nc1ccc2c(c1)C(=O)NC2=O,4,44*,·,-3,·
